As a reminder, the Ki is the dissociation constant of the complex between target and ligand, obtained from inhibition or displacement. A higher Ki goes with lower affinity. Broadly, the Emax is the greatest response seen or fitted, relative to the assay's reference. One may read the EC50 as the concentration at which the effect is half-maximal.

These results are taken from ChEMBL document CHEMBL1921750 (J Med Chem, 2011).

Activity calls are given as the source filed them. The calls are words filed in the database; no cut-off is given here.

In series [1] the target is Cannabinoid receptor 2 (Homo sapiens, UniProt P34972). The experiment in a line: Displacement of [3H]CP55940 from human CB2 receptor expressed in human HEK293 cells. Format: cell-based. In short, it runs like this: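 Membranes from HEK-293 cells stably expressing human CB1 or CB2. Compounds displacing >50% at 10 μM got curves at 1–1000 nM. Ki from IC50 via Cheng–Prusoff. Three experiments in duplicate. SI = Ki CB2/Ki CB1.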
Chain of Cannabinoid receptor 2 (P34972 whole entry): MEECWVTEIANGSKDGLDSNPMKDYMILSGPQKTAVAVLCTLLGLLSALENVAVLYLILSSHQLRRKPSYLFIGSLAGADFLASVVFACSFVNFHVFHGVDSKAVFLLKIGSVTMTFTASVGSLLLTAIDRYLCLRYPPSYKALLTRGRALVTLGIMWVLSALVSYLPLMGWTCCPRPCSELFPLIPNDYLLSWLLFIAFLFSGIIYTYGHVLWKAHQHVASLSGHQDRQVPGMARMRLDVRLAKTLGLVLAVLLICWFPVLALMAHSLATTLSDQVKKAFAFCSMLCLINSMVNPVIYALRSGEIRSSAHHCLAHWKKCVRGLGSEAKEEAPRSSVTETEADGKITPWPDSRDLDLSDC
On the technique in general: In a radioligand displacement assay an active substance lowers the binding of a labelled ligand.

The target of series [2] is T1, Cannabinoid receptor 1 (Homo sapiens, UniProt P21554). Put plainly: Displacement of [3H]CP55940 from human CB1 receptor expressed in human HEK293 cells. It is filed as cell-based.
T1 sequence (P21554 whole entry): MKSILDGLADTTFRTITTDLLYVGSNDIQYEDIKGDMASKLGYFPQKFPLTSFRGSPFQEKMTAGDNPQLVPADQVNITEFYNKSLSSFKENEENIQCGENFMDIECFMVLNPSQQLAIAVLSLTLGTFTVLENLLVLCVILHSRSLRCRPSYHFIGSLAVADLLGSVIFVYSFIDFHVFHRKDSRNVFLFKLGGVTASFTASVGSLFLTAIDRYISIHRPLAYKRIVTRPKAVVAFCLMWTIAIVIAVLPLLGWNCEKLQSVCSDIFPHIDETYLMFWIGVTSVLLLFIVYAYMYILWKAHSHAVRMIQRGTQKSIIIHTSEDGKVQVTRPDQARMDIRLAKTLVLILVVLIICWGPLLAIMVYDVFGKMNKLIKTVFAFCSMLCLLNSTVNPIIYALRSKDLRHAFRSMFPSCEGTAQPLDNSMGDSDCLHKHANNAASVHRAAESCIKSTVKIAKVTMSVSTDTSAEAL
The target in series [3] is Cannabinoid receptor 1 (Mus musculus) (UniProt P47746). Put plainly: Agonist activity at MF1 mouse brain CB1 receptor assessed as induction of [35S]GTPgammaS binding after 60 mins by liquid scintillation counting relative to cannabinoid receptor agonist CP55940. Format: functional, tissue-based. In short, it runs like this: (§1)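 [35S]GTPγS binding in buffer of 50 mM Tris-HCl, 50 mM Tris-base, 5 mM MgCl2, 1 mM EDTA, 100 mM NaCl, 1 mM DTT, 0.1% BSA with 0.1 nM [35S]GTPγS and 30 μM GDP. Mouse whole brain membranes (5 μg/well) were preincubated 30 min at 30 °C with adenosine deaminase. CHO-hCB1 membranes were used at 50 μg/well. Test range 1 nM–10 μM. Incubation 60 min at 30 °C, filtration, scintillation counting. Nonspecific binding taken with 30 μM GTPγS. Net stimulation = agonist minus basal. EC50/Emax by sigmoid nonlinear regression.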
Chain of Cannabinoid receptor 1 (Mus musculus) (P47746 whole entry): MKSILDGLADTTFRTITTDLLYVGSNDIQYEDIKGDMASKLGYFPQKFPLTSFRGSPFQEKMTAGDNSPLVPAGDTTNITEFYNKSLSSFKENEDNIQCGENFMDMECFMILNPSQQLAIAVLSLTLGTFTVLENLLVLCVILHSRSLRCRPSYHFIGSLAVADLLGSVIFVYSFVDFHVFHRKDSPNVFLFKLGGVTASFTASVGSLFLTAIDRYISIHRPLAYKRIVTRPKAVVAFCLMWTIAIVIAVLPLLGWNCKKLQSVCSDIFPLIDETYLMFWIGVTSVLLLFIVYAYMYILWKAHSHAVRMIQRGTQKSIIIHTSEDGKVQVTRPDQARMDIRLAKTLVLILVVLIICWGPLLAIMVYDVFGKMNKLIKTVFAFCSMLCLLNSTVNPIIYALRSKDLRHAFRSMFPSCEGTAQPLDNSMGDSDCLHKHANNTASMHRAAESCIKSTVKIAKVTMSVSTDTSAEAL

For series [4], the target named is Cannabinoid receptor 1 (Mus musculus, UniProt P47746). Put plainly: Agonist activity at MF1 mouse brain CB1 receptor assessed as induction of [35S]GTPgammaS binding after 60 mins by liquid scintillation counting. It is filed as functional, tissue-based. The procedure, abridged:
as §1

Series [5] addresses Cannabinoid receptor 1 (Mus musculus) (UniProt P47746). The experiment in a line: Antagonist activity at MF1 mouse brain CB1 receptor assessed as inhibition of CP55940-induced [35S]GTPgammaS binding at 1 uM after 60 mins by liquid scintillation counting. It is filed as functional. In short, it runs like this: (§2)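 Same [35S]GTPγS assay on mouse whole brain membranes (5 μg/well, adenosine deaminase-preincubated). 0.1 nM [35S]GTPγS, 30 μM GDP. Single concentration of test compound, 1 μM or 100 nM, against a log concentration-response curve of CP-55940. Incubation 60 min at 30 °C. Read by filtration and liquid scintillation counting.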
A general note: GTPγS is a poorly hydrolysed GTP analogue; its binding reports G protein activation.

Series [6] addresses T1, Cannabinoid receptor 1. Put plainly: Agonist activity at human CB1 receptor expressed in CHO cells assessed as induction of [35S]GTPgammaS binding after 60 mins by liquid scintillation counting. It is filed as functional, cell-based. The procedure, abridged:
as §1

The target of series [7] is T1, Cannabinoid receptor 1. The experiment in a line: Antagonist activity at human CB1 receptor expressed in CHO cells assessed as inhibition of CP55940-induced [35S]GTPgammaS binding after 60 mins by liquid scintillation counting. It is filed as functional, cell-based.
The species entered for series [8] is Homo sapiens. The experiment in a line: Selectivity index, ratio of Ki for human CB2 receptor to Ki for human CB1 receptor. In short, it runs like this:
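Membranes from HEK-293 cells stably expressing human CB1 or CB2. […] Preliminary screen at 5, 10, 25 μM. Compounds displacing >50% at 10 μM got curves at 1–1000 nM. Ki from IC50 via Cheng–Prusoff. Three experiments in duplicate. SI = Ki CB2/Ki CB1.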

Series [9] in a line: Chemical stability of the compound in biological buffer at 2.1 mM at 30 degC after 90 mins by LC-MS/MS analysis. Format: physicochemical. The following applies: 1.5 h, 2100 µM. The procedure, abridged: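 DMSO solution (2.1 mM stock) diluted in GTPγS binding buffer and incubated 90 min at 30 °C. Samples taken at 60 and 90 min and analysed by LC–ESI triple-quadrupole MS (positive mode, C18, acetonitrile/0.1% formic acid gradient) for hydrolysis products.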

Series [10] concerns Plasma. Put plainly: Metabolic stability of the compound in human plasma assessed as plasma esterase-mediated compound hydrolysis at 100 uM from 15 to 120 mins by reverse-phase LC-MS analysis. Format: ADME, cell-free. The procedure, abridged: (§3)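 Citrated human plasma, or water as control, spiked to final 1 × 10⁻⁴ or 2 × 10⁻⁴ M. Incubated at 37 °C for 0, 15, 30, 60, 120 min, stopped with acetonitrile, centrifuged. Supernatant run by reverse-phase LC (C8, methanol/water 92/8) with UV 254 nm and positive-ion MS. Triplicates. AUC(0–120 min) compared by Student's t test.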

Series [11] deals with Plasma. Put plainly: Metabolic stability of the compound in human plasma assessed as plasma esterase-mediated compound hydrolysis at 200 uM from 15 to 120 mins by reverse-phase LC-MS analysis. Format: ADME, cell-free. In short, it runs like this:
as §3

The target in series [12] is Cannabinoid receptor 1 (Mus musculus) (UniProt P47746). Put plainly: Antagonist activity at MF1 mouse brain CB1 receptor assessed as inhibition of CP55940-induced [35S]GTPgammaS binding at 100 nM after 60 mins by liquid scintillation counting. It is filed as functional. In short, it runs like this: as §2
Series [13] deals with CYP3A4. Put plainly: Metabolic stability assessed as compound remaining at 1 uM after 1 hr by LC-MS analysis in presence of human CYP3A4 and NADPH. It is filed as ADME. Conditions: human CYP3A4 enzyme, read-out: Stability. In short, it runs like this: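 Recombinant human CYP3A4 at 20 pmol/mL (0.1–0.2 mg/mL protein). Substrate final 1 μM, 0.25% organic solvent. Run with NADPH regenerating system or phosphate buffer instead. Incubated 1 h at 37 °C, stopped with acetonitrile. Percent remaining by MS.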

Chain of Cannabinoid receptor 1 (Mus musculus, UniProt P47746) (P47746 whole entry): as above

Take `CCCCCCC(C)(C)c1cc(O)cc(OCCCCCCCCCCC(=O)OCC(O)CO)c1` (stereo not given): the Ki in series [1] was 0.31 µM; in series [2], over 10 µM.

As for `CCCCCc1cc(O)cc(OCCCCCCOC(CO)CO)c1`, the results for the Ki in series [1] and in series [2] were 0.91 µM and 0.43 µM, respectively.

In the case of `CCCCCc1cc(O)cc(OCCCCCCCCOC(CO)CO)c1`, the Ki in [1] was determined as 1.16 µM; in series [2] it was 1.86 µM.

As for `CCCCCc1cc(O)cc(OCCCCCCCCCCC(=O)OCC(O)CO)c1` (stereo not given), the Ki in series [1] was 7.91 µM; in series [2], over 10 µM.

With `CCCCCc1cc(O)cc(OCCCCCCCCCCCCOC(CO)CO)c1`, the results for the Ki in series [1] and in [2] were over 10 µM and 3.78 µM, respectively.

Turning to `CCCCC/C=C\C/C=C\C/C=C\C/C=C\CCCCOC(CO)CO`, the values for the Ki in series [1] and in series [2] were over 3 µM and 0.02 µM, respectively.

Regarding `CCCCCCc1ccc(O)cc1OCCCCCCCCCCC(=O)OCC(O)CO` (stereo not given), the Ki in series [1] was 4.82 µM; in series [2] it was over 10 µM.

As for `CCCCCCC(C)(C)c1cc(O)cc(OCCCCCCCCCCCC(=O)OC(CO)CO)c1`, the figures for the Ki in series [1] and in [2] were 0.8 µM and 2.71 µM, respectively.

Take `CCCCCCC(C)(C)c1ccc([C@@H]2C[C@H](O)CC[C@H]2CCCO)c(O)c1` [CP-55940]: the Emax in series [3] turned out to be 104%. Besides, the concentration giving a half-maximal response (EC50) in [4] is 0.042 µM.

In the case of `CCCCCCc1ccc(O)cc1OCCCCCCCCCCC(=O)OC(CO)CO`, the figures for the Ki in series [1] and in [2] were 1.8 µM and 0.06 µM, respectively. Moreover, the Emax in series [3] turned out to be 11.4%. The outcome in [5], in [6] and in [7] was inactive. Also, the EC50 in series [4] came to 0.0784 µM. In series [8], the Ratio Ki was found to be 32.

`CCCCCCC(C)(C)c1cc(O)cc(OCCCCCCCCCCC(=O)OC(CO)CO)c1`: the Stability result in series [9], in series [10] and in [11] was “Stable” throughout. The Ki is 0.79 µM in series [1] and 0.01 µM in series [2]. Further, the Emax in series [3] turned out to be 14.7%. The EC50 in [4] worked out at 0.0063 µM. In addition, the result in [6], in [7] and in [12] was inactive. For the same compound, the Ratio Ki in series [8] was found to be 88. Moreover, in series [13], the remaining at 1 h, 1 µM was found to be 24%.

Consider `CCCCCc1cc(O)cc(OCCCCCCCCCCC(=O)OC(CO)CO)c1`, for which the figures for the Ki in series [1] and in [2] were 0.87 µM and 5.6 µM, respectively.

In the case of `CCCCCCC(C)(C)c1cc(O)cc(OCCCCCCCCOC(CO)CO)c1`, the Ki in series [1] was determined as 0.11 µM; in series [2] it was 0.27 µM.

Consider `CCCCCCc1ccc(O)cc1OCCCCCCCC(=O)OC(CO)CO`, for which the results for the Ki in series [1] and in [2] were 1.8 µM and 0.8 µM, respectively.

With `CCCCCCc1ccc(OCCCCCCOC(CO)CO)cc1O`, the Ki was 1.13 µM in series [1] and over 10 µM in [2].

For `CCCCCCC(C)(C)c1cc(O)cc(OCCCCCCCC(=O)OC(CO)CO)c1`, the Ki was found to be 0.79 µM in [1] and 1.12 µM in series [2].

Turning to `CCCCCCc1ccc(OCCCCCCCCCCOC(CO)CO)cc1O`, the values for the Ki in [1] and in [2] were 2.39 µM and over 10 µM, respectively.

`CCCCCCC(C)(C)c1cc(O)cc(OCCCCCCOC(CO)CO)c1` came in with a Ki in series [1] of 0.19 µM.

Take `CCCCCCC(C)(C)c1cc(O)cc(OCCCCCCCCCCOC(CO)CO)c1`: the Ki came to 0.38 µM in series [1] and 2.94 µM in [2].

Regarding `CCCCCCC(C)(C)c1cc(O)cc(OCCCCCCCCCCCCOC(CO)CO)c1`, the values for the Ki in series [1] and in [2] were 1.67 µM and 1.04 µM, respectively.

`CCCCCCc1ccc(OCCCCCCCCCCC(=O)OCC(O)CO)cc1O` (stereo not given): the Ki in series [1] was 10.4 µM; in series [2], over 10 µM.

For `CCCCCc1cc(O)cc(OCCCCCCCCCCOC(CO)CO)c1`, the Ki in series [1] and in series [2] was over 10 µM each time.

As to `CCCCCCc1ccc(OCCCCCCCC(=O)OC(CO)CO)cc1O`, the results for the Ki in series [1] and in series [2] were 7.87 µM and over 10 µM, respectively.

Turning to `CCCCCc1cc(O)cc(OCCCCCCCC(=O)OC(CO)CO)c1`, the Ki was found to be 7.87 µM in series [1] and 5.6 µM in [2].

For the compound `CCCCCCc1ccc(OCCCCCCCCCCC(=O)OC(CO)CO)cc1O`, the Ki in series [1] is 7.87 µM; in series [2], over 10 µM.
